Data: publication PMC7797908 (iScience, 2021)

Test system: CAspII
Experiment: Michaelis-Menten kinetics of L-asparagine hydrolysis
Format: biochemical, uncultured Gemmatimonadota bacterium
Settings: free enzyme; assay pH and temperature only in supplement
How it was run: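 Synthetic codon-optimised gene fused to a C-terminal His6 tag in pET21a(+) and expressed in E. coli. Mid-log cultures in LB were induced with 0.2 mM IPTG for 3 hours at 30°C. Protein was purified on nickel-agarose; the preparation was enriched but not fully pure. Km was fitted to the classical Michaelis-Menten equation with L-asparagine as substrate, reported as mean ± SEM.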

Km: 350 ± 20 µM
SMILES: NC(=O)C[C@H](N)C(=O)O [L-asparagine]
